pIC50: −log10 of the molar value.
Key:
[1] = system: Il10 mRNA; test: Il10 mRNA levels after R848 stimulation; assay type: cell-based, mouse; settings: pretreatment, then R848 / microbial stimulation
[2] = system: NF-κB; test: TF-seq pathway reporter assay in BMDMs, NF-κB; assay type: cell-based, mouse; settings: all stimuli tested
Outline: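 Bone-marrow macrophages grown in DMEM with 30% FBS and 10% L929-conditioned medium, transduced on day 4 with a pooled lentiviral sequencing-based reporter library, then frozen and thawed. Cells plated at 100,000/well and pretreated 24 h at 37 °C with test compound (0.1 or 5 μM) or DMSO (0.5%). Stimulated up to 3 h with a ten-ligand panel or Sendai virus (MOI 10). Reporter transcripts counted as unique tagged molecules by sequencing.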

[3] = system: c-Jun; test: c-Jun phosphorylation in R848-activated BMDCs; assay type: cell-based, mouse; settings: dCA pretreatment (100 nM; 18 h)
Outline: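 BMDCs pretreated with test compound, then activated with R848 for a time course. Lysates (10–20 μg protein) separated by SDS–PAGE, transferred to PVDF and immunoblotted for phospho-c-Jun Ser243 (1/1000) with chemiluminescent detection. Two independent experiments.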

[4] = system: bone-marrow-derived dendritic cells (BMDCs); test: Cytokine production in R848-stimulated BMDCs; assay type: cell-based, mouse; settings: for IL-10 upregulation in Ccnc Δ/Δ BMDCs: BMDCs lacking cyclin C; for IL-10 upregulation in Ccnc Δ/Δ BMDCs / IL-10 upregulation in Ccnc f/f BMDCs: R848; for IL-10 production: BMDCs, R848 stimulation; for IL-10 upregulation in Ccnc f/f BMDCs: control BMDCs
Outline: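 BMDCs from C57BL/6 bone marrow, pretreated 24 h with test compound or DMSO (0.5%), then given R848 (2 μg/mL) or zymosan A (4 μg/mL) for 18 h; some sets co-treated with T-5224 (100 μM). Cyclin C-deleted cells came from Ccnc f/f × Mx1-Cre mice given poly(I:C) 2.5 μg g−1 i.p. every other day for 3 d, with bone marrow taken 10 d later and deletion confirmed by PCR. Clarified medium assayed by cytometric bead array. n = 3–4 biological replicates; EC50 by 4-parameter regression.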

[5] = target: T1, recombinant cyclin C–CDK8 (Homo sapiens, UniProt P49336); test: CDK8–c-Jun in vitro kinase reaction; assay type: biochemical; settings: in vitro kinase reaction with recombinant c-Jun
T1 sequence (P49336 whole entry): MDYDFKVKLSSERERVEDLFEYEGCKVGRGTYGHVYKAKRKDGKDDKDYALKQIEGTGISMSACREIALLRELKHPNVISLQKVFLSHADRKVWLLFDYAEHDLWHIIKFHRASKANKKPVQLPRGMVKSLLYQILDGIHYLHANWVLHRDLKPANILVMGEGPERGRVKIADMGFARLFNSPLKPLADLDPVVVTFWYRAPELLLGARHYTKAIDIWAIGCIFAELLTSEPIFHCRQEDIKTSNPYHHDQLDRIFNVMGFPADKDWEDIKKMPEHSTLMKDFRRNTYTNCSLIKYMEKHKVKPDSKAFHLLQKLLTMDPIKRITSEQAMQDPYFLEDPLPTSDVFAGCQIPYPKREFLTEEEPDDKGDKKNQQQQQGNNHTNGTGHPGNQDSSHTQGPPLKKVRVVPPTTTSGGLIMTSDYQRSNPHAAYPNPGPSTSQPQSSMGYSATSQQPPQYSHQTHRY
T1 sequence (P24863 whole entry partner): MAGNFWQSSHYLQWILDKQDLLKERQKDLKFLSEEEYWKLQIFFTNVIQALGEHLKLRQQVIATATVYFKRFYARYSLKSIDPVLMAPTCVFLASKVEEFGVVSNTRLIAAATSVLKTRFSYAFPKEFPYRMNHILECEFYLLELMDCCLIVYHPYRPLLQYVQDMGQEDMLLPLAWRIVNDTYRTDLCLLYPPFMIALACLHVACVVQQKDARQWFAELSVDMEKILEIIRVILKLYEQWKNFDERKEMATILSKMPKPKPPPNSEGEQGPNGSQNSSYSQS
Outline: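 60 ng recombinant cyclin C–CDK8 and 60 ng recombinant human c-Jun pre-incubated 15 min with a dilution series of test compound. Reaction started with 20 μM ATP and run 30 min at 30 °C in 60 mM HEPES pH 7.5, 3 mM MgCl2, 3 mM MnCl2, 1.2 mM DTT, then EDTA-quenched. Read by SDS–PAGE and immunoblot for phospho-c-Jun Ser243; two independent experiments.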

[6] = system: human, monocyte-derived DCs; test: IL-10 production in R848-stimulated human DCs; assay type: cell-based; settings: human DCs from two independent donors, R848 stimulation
Outline: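 CD14+ monocytes enriched from healthy-donor buffy coats and cultured to DCs. On day 7, cells scraped and plated at 30,000/well, treated with a concentration series of test compound or DMSO (0.5%), then stimulated 18 h with R848 (2 μg/mL). Medium stored at −80 °C before IL-10 detection. n = 3 biological replicates per donor; two independent experiments.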

[7] = system: STAT1–STAT2; test: TF-seq pathway reporter assay in BMDMs, STAT1–STAT2; assay type: cell-based, mouse; settings: ~2 h after stimulation
[8] = system: STAT1; test: STAT1 phosphorylation in IFNγ-stimulated BMDCs; assay type: cell-based, mouse; settings: BMDCs pre-incubated with compound
Outline: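 BMDCs pre-incubated with test compound, then stimulated with recombinant murine IFNγ. Cells lysed in Tris pH 7.4 buffer with phosphatase and protease inhibitors, 1% Triton X-100 and 0.2% SDS; lysate clarified at 14,000 × g. 10–20 μg protein run on SDS–PAGE and blotted to PVDF. Probed for total STAT1 and p-STAT1 Tyr701 (1/1,000), β-actin; chemiluminescent detection.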

[9] = target: PI3KCG (Homo sapiens, UniProt P48736); test: Kinase profiling, PI3KCG; assay type: binding; settings: both kinase profiling formats
PI3KCG, sequence (P48736 whole entry): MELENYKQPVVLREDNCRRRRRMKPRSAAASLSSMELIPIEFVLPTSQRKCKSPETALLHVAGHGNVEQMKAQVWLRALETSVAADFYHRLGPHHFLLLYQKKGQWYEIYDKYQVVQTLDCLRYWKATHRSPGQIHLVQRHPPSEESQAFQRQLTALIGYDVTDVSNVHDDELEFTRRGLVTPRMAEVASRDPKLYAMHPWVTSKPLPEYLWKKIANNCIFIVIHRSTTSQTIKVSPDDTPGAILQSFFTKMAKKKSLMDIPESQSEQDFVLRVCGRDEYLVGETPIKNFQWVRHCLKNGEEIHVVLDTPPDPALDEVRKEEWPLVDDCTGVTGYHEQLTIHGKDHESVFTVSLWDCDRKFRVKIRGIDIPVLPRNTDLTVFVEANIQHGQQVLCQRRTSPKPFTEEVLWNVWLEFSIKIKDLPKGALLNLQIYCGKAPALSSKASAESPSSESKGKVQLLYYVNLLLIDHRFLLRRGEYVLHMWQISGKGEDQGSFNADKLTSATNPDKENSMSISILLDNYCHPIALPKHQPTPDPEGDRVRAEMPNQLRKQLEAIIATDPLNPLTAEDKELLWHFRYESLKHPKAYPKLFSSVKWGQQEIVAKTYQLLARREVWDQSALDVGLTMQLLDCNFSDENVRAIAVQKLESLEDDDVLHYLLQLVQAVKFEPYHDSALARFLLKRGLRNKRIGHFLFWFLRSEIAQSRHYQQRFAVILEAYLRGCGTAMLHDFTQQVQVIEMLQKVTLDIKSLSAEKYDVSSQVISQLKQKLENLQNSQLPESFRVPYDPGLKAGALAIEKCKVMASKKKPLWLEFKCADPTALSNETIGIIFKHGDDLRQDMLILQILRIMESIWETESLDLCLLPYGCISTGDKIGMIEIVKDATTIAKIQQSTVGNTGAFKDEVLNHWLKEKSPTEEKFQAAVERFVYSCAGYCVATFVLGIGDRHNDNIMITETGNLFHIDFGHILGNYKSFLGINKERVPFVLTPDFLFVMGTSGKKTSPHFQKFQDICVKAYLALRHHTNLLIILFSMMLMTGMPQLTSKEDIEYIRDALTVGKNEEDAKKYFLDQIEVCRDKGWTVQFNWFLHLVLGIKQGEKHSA
Outline: (§1)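 Test compound screened at 1 μM against 414 kinases (LanthaScreen Eu binding, Adapta or Z-LYTE), scored as percent probe displacement or residual activity versus DMSO (0.5%). Also screened at 10 μM against 395 kinases by KINOMEscan active-site competitive binding, scored as percent displacement of a catalytic-site probe versus DMSO (0.5%).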

[10] = target: human cyclin C–CDK8 complex (Homo sapiens, UniProt P49336); test: Cyclin C-CDK8 LanthaScreen binding assay; settings: read-out: binding to cyclin C–CDK8, half-maximal inhibitory concentration (IC50)
human cyclin C–CDK8 complex, sequence (P49336 whole entry, the tested form may be a part): as the sequence (P49336 whole entry) above
human cyclin C–CDK8 complex, sequence (P24863 whole entry partner, the tested form may be a part): as the sequence (P24863 whole entry partner) above
Outline: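 Human cyclin C–CDK8 complex in a LanthaScreen binding format. Binding expressed as percent displacement of a dye-labelled probe from the CDK8 kinase domain.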

[11] = target: recombinant cyclin C–CDK19 (Homo sapiens, UniProt Q9BWU1); test: CDK19 radiometric filter-binding kinase activity assay; assay type: biochemical; settings: read-out: inhibition of kinase activity of cyclin C–CDK19, IC50
recombinant cyclin C–CDK19, sequence (Q9BWU1 whole entry): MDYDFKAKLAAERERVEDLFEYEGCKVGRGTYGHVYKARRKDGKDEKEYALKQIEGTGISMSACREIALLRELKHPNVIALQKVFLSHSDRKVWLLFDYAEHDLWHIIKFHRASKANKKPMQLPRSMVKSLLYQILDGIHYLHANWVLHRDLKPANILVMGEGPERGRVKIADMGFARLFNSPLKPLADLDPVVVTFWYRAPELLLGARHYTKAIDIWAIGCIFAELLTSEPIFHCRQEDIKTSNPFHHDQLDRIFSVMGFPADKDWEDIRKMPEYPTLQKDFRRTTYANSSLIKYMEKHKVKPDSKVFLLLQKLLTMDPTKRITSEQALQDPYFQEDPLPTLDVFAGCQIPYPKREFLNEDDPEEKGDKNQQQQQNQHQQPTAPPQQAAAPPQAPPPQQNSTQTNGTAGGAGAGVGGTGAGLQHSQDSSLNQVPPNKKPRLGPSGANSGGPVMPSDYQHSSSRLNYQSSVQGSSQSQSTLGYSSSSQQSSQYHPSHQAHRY
recombinant cyclin C–CDK19, sequence (P24863 whole entry partner): as the sequence (P24863 whole entry partner) above
Outline: (§2)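 Purified recombinant cyclin C–CDK8 or cyclin C–CDK19 incubated with a dilution series of test compound. Activity measured by radiometric filter binding as [γ-32P] transfer from ATP to recombinant RBER-IRStide substrate, relative to DMSO (1%) control. IC50 estimated by 4-parameter nonlinear regression.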

[12] = system: mouse bone-marrow-derived macrophages (BMDMs); test: IL-10 production in activated BMDMs; assay type: cell-based; settings: BMDMs activated with zymosan A or R848
Outline: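 Bone-marrow macrophages from C57BL/6 mice, treated 24 h with test compound or DMSO (0.5%), then stimulated 18 h with R848 (2 μg/mL) or zymosan A (4 μg/mL). IL-10 measured in culture medium.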

[13] = target: T1, recombinant cyclin C–CDK8; test: CDK8 radiometric filter-binding kinase activity assay; assay type: biochemical; settings: read-out: inhibition of kinase activity of cyclin C–CDK8, IC50
Outline: as §2

[14] = system: bone-marrow-derived dendritic cells (BMDCs); test: IL-10 release, cytokines and viability in zymosan A-stimulated BMDCs; assay type: cell-based, mouse
[15] = target: PI3KC2A (Homo sapiens, UniProt O00443); test: Kinase profiling, PI3KC2A; assay type: binding; settings: both kinase profiling formats
PI3KC2A, sequence (O00443 whole entry): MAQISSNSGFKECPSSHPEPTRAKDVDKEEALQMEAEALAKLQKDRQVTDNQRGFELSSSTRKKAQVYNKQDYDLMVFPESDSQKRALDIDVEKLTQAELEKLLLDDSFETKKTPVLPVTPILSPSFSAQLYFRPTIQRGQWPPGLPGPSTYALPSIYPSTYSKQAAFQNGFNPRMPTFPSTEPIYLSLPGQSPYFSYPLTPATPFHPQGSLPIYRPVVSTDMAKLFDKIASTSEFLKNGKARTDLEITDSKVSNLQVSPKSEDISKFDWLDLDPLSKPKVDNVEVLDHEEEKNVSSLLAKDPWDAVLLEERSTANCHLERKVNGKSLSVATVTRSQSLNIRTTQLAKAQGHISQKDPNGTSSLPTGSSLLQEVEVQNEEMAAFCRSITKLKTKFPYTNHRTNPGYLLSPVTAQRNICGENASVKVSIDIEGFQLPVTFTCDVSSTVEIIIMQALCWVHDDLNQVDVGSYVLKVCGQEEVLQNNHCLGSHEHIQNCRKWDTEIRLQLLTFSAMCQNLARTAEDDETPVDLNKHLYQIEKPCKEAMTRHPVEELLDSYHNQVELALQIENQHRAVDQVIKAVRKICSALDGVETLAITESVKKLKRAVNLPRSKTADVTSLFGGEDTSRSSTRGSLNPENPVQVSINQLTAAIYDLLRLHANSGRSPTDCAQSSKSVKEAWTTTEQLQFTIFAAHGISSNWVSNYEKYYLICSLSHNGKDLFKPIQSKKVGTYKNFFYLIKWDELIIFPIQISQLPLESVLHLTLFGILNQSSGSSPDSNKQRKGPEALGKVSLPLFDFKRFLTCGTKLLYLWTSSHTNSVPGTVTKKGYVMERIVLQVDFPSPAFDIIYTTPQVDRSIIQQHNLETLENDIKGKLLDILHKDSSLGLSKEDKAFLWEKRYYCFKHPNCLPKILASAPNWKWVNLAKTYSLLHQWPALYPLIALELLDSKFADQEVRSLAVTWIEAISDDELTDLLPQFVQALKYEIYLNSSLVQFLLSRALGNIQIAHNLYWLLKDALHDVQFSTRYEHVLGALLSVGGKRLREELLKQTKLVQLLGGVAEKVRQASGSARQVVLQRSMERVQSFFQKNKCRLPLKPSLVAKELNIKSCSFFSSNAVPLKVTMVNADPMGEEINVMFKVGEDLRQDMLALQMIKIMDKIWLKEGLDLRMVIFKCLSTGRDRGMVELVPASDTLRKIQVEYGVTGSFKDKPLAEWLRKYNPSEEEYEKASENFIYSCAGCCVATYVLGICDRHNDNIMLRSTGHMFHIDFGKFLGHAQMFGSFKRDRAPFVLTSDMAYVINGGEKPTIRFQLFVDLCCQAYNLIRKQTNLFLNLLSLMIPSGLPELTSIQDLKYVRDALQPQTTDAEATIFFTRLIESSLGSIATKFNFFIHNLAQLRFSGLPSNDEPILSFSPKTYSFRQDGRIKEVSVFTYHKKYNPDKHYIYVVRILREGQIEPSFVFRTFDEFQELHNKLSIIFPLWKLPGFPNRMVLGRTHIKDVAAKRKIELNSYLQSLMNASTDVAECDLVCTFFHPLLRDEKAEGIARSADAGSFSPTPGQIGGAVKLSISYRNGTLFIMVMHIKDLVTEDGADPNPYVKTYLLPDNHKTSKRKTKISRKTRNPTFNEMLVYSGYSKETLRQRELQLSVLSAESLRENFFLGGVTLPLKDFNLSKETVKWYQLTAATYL
Outline: as §1

For `COc1ccc(N(C(=O)Nc2c(C)cccc2C)c2cc(Nc3ccc(N4CCN(C)CC4)cc3)ncn2)c(OC)c1` [HG-9-91-01, reference compound], the “Il10 mRNA levels” value [1] was “elevated Il10 mRNA during the first 2 h”.

For `CN(C)[C@H]1C[C@@]23CC[C@@]4(O2)C(=CC[C@]2(C)C(c5ccc6ccncc6c5)=CC[C@H]24)C=C3[C@@H](O)[C@@H]1O` [dCA, Δ^16-cortistatin A], the NF-κB reporter activation [2] was “suppressed NF-κB activation”, the “activating phosphorylation of c-Jun on Ser63” value [3] was “only moderately delayed” and the “phosphorylation of c-Jun Ser243” value [3] was “dramatically reduced phosphorylation”. For the same compound, the “IL-10 upregulation in Ccnc Δ/Δ BMDCs” value [4] was “failed to upregulate IL-10”, the IL-10 production [4] was “recapitulated the IL-10 potentiating activity of BRD6989” and the “IL-10 upregulation in Ccnc f/f BMDCs” value [4] was “remained intact”. The “c-Jun Ser243 phosphorylation by recombinant cyclin C–CDK8” value [5] was “concentration-dependent suppression”, the IL-10 production [6] was “recapitulated the IL-10 potentiating activity of BRD6989” and the “STAT1–STAT2 reporter activity” value [7] was “suppressed induction of STAT1–STAT2 activity”.

For `CC1CCc2nc(N)c(C#N)c(-c3cccnc3)c2C1` (stereo not drawn) [BRD6989], the NF-κB reporter activation [2] was “suppressed NF-κB activation”, the “IL-10 upregulation in Ccnc Δ/Δ BMDCs” value [4] was “failed to upregulate IL-10” and the IL-10 production [4] was “greater fold-increase in IL-10 production”. For the same compound, the “IL-10 upregulation in Ccnc f/f BMDCs” value [4] was “remained intact”, the “IFNγ-induced phosphorylation of STAT1 at Ser727” value [8] was “inhibited” and the “JAK-mediated phosphorylation of STAT1 Tyr701” value [8] was “did not affect”. For the same compound, the “kinase profiling hit, PI3KCG” value [9] was “secondary targets”, the pIC50 [10] was about 6.70 and the pIC50 [11] was under 4.52. The IL-10 production [6] was “upregulated IL-10”, the “STAT1–STAT2 reporter activity” value [7] was “suppressed induction of STAT1–STAT2 activity” and the IL-10 production [12] was “increased IL-10 production”. The “Il10 mRNA levels” value [1] was “sustained increase beginning at 4 h and extending to 24 h”, the pIC50 [13] was about 6.30 and the cell viability ([14]; 48 h pretreatment, zymosan A 18 h) was “modestly reducing cell viability”. For the same compound, the “production of IL-1β” value ([14]; zymosan A) was “largely unchanged”, the “production of IL-12p40” value ([14]; zymosan A) was “largely unchanged” and the “production of TNFα” value ([14]; zymosan A) was “largely unchanged”. The “zymosan A–induced release of IL-6” value ([14]; zymosan A) was “suppressed” and the “kinase profiling hit, PI3KC2A” value [15] was “secondary targets”.

For `CN(C)C/C=C/C(=O)Nc1ccc(C(=O)Nc2cccc(Nc3ncc(Cl)c(-c4c[nH]c5ccccc45)n3)c2)cc1` [THZ-1], the IL-10 production [4] was “not enhanced”.

`Cn1ncc2cc(-c3cnc(N)c(Cl)c3N3CCC4(CCNC4=O)CC3)ccc21` [CCT251921] was tested, and the IL-10 production [4] was “recapitulated the IL-10 potentiating activity of BRD6989” and the IL-10 production [6] was “recapitulated the IL-10 potentiating activity of BRD6989”.
